In article PMC2364724 (Drug metabolism and disposition: the biological fate of …, 2007):
Where “and” joins values, the source holds several entries; their conditions need not be identical. Equal values may be shown once.

Experiments:
[1] = tested on: pooled HIM; test: Phase I biotransformation of DB289 in pooled HIM; type: in vitro ADME, human; details: for Phase I metabolite detection (HPLC/UV): 10 μM DB289, pooled HIM 0.2 mg/ml, NADPH, up to 120 min
How it was run: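 Test compound (10 μM) with pooled HIM (0.2 mg/ml) in 100 mM phosphate pH 7.4, 3.3 mM MgCl2. Equilibrated 5 min at 37°C, then started with 1 mM NADPH. Aliquots taken at 0, 15, 30 and 120 min were quenched in ice-cold acetonitrile and analysed by HPLC/UV. Metabolites were assigned by retention time against synthetic standards. Controls omitted NADPH, microsomal protein or substrate.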

[2] = tested on: purified CYP4A11; details: higher for CYP4A11; ref Powell et al., 1998; cited from earlier work
[3] = tested on: P450 enzymes of pooled HIM (M1 formation from DB289); test: Chemical inhibition of M1 formation in pooled HIM; type: biochemical, human
[4] = tested on: pooled HLM; test: Effect of α-NF on M1 formation by pooled HLM; type: biochemical, human; details: 1 μM α-NF, 3 μM DB289, P > 0.05
[5] = molecular target: T1, recombinant CYP2J2 (Homo sapiens, UniProt P51589); test: Effect of α-NF on M1 formation by recombinant CYP2J2; type: biochemical; details: recombinant CYP2J2 10 pmol/ml, 1 μM α-NF, 3 μM DB289, P < 0.05
T1 sequence (P51589 1-502): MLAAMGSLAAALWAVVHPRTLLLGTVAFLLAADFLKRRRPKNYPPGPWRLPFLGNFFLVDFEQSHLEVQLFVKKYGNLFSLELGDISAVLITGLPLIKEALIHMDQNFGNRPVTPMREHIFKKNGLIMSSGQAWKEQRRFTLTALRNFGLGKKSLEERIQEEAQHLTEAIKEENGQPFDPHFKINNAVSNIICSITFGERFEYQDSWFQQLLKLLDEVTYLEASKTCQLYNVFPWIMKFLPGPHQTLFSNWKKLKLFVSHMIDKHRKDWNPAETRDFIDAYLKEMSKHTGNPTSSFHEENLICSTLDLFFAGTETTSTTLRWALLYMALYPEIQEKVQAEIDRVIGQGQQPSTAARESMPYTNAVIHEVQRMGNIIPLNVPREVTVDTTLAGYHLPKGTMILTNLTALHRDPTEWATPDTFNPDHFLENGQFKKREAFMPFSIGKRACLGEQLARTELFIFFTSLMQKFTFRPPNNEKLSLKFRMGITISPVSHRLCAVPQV

[6] = molecular target: T2, recombinant CYP4F3B (Homo sapiens, UniProt Q08477); test: Effect of α-NF on M1 formation by recombinant CYP4F3B; type: biochemical; details: 1 μM α-NF, 3 μM DB289, P > 0.05
T2 sequence (Q08477 1-520 isoform Q08477-2): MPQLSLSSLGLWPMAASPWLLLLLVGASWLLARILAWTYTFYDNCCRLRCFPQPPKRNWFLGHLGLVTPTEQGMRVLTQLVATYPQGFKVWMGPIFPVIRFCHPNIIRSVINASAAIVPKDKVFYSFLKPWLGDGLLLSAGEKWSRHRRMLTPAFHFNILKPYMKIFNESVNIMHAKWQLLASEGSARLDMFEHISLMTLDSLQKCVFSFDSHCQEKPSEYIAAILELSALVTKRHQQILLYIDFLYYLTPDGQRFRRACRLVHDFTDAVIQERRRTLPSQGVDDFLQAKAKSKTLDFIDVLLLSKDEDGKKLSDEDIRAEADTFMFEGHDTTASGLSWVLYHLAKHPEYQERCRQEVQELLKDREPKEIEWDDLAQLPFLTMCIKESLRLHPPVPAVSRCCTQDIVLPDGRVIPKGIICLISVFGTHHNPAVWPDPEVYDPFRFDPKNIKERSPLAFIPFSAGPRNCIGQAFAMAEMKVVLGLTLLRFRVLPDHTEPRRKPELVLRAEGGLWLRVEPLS

[7] = molecular target: T3, recombinant CYP4F2 (Homo sapiens, UniProt P78329); test: Effect of α-NF on M1 formation by recombinant CYP4F2; type: biochemical; details: recombinant CYP4F2, 1 μM α-NF, 3 μM DB289, P > 0.05
T3 sequence (P78329 5-520): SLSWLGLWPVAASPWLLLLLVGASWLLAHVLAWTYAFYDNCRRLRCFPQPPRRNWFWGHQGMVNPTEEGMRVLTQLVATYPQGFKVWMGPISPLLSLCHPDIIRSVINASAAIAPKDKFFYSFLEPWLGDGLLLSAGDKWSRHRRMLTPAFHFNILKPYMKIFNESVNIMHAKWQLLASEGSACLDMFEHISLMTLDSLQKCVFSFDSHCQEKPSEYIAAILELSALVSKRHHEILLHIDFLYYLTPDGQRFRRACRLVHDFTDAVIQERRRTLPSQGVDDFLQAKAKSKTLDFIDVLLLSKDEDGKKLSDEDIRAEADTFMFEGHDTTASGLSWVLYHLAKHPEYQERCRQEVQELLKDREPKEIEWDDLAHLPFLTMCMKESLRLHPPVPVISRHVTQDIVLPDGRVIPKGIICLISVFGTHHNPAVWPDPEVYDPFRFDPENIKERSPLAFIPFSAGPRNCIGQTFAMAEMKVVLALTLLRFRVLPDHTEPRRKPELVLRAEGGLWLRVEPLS

[8] = molecular target: recombinant CYP3A4 (Homo sapiens, UniProt P08684); test: Effect of α-NF on M1 formation by recombinant CYP3A4; type: biochemical; details: recombinant CYP3A4 10 pmol/ml, 1 μM α-NF, 3 μM DB289, 15 min, P < 0.05
Sequence of recombinant CYP3A4 (P08684 whole entry): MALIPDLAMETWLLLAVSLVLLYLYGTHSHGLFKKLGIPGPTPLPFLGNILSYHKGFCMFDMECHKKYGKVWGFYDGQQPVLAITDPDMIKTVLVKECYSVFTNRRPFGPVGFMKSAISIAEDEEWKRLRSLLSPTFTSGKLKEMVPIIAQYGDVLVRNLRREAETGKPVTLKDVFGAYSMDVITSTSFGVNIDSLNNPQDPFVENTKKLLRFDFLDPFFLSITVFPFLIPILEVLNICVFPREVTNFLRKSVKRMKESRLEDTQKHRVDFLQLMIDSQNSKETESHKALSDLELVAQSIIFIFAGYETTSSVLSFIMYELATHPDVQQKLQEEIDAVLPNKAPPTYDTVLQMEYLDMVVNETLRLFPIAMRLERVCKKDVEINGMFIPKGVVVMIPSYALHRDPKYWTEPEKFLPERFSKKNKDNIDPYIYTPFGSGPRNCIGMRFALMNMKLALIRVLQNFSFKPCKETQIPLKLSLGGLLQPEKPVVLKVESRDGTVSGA

[9] = tested on: recombinant CYP2J2; details: ref Hashizume et al. (2002); cited from earlier work
[10] = six healthy men, p.o. 14C-DB289, single-dose escalation; ref C. Olson, Immtech Pharmaceuticals Inc., personal communication; cited from earlier work
[11] = tested on: HLM; details: panel of HLM; ref Wang et al., 2006; cited from earlier work
[12] = tested on: pooled HLM (human liver microsomes); details: M1 formation, 0.02 mg/ml protein, 3 min, ref Wang et al., 2006; cited from earlier work
[13] = Solubility in the incubation buffer; type: physicochemical; details: highest concentration tested 25 μM
[14] = tested on: human intestinal microsomes (HIM); test: Enzyme kinetics of M1 formation; type: in vitro ADME; details: for KMapp(1): 5 min
[15] = Enzyme kinetics of M1 formation; type: in vitro ADME, human; details: human
[16] = M1 formation, HIM 3, 0.2 mg/ml protein
[17] = M1 formation, HIM 7, 0.2 mg/ml protein
[18] = M1 formation, HIM 30, 0.2 mg/ml protein
[19] = M1 formation, HIM 31, 0.2 mg/ml protein

NC(=NO)c1ccc(-c2ccc(-c3ccc(C(N)=NO)cc3)o2)cc1 [M2]
Phase I metabolite detection (HPLC/UV) [1]: identified

CCCCC/C=C\C/C=C\C/C=C\C/C=C\CCCC(=O)O [arachidonic acid]
Km of 20-HETE formation, CYP4A11 relative to CYP4F2 [2]: 10 fold

N=C(N)c1ccc(-c2ccc(-c3ccc(C(N)=NO)cc3)o2)cc1 [M4]
Phase I metabolite detection (HPLC/UV) [1]: not detected

CCCCCCCCCCCC(=O)O [lauric acid]
inhibition of M1 formation ([3]; pooled HIM 0.2 mg/ml, 3 μM DB289, 5 min, inhibitor concentration as in Fig. 2A): lack of inhibition

O=c1cc(-c2ccccc2)oc2c1ccc1ccccc12 [α-NF, α-naphthoflavone]
effect on M1 formation [4]: not significant
activation of M1 formation [5]: 55%
activation of M1 formation ([3]; different lot of pooled HIM, 1 μM α-NF, 3 μM DB289, P < 0.05): 34%
activation of M1 formation ([3]; pooled HIM, 3 μM DB289 (Fig. 2A)): 43%
effect on M1 formation [6]: not significant
effect on M1 formation [7]: not significant
activation of M1 formation [8]: 120%

CON=C(N)c1ccc(-c2ccc(-c3ccc(C(=N)N)cc3)o2)cc1 [M3]
Phase I metabolite detection (HPLC/UV) [1]: identified

CC(C)(C)c1ccc(C(=O)CCCN2CCC(OC(c3ccccc3)c3ccccc3)CC2)cc1 [ebastine]
Km [9]: 1.3 µM

CONC(=N)c1ccc(-c2ccc(-c3ccc(C(=N)NOC)cc3)o2)cc1 [DB289, 2,5-bis(4-amidinophenyl)furan-bis-O-methylamidoxime]
coefficient of variation for Cmax [10]: approximately 50%
coefficient of variation for area under the curve [10]: approximately 50%
coefficient of variation for terminal half-life [10]: approximately 50%
variation in M1 formation rates [11]: 4 fold and ~ 4 fold
KMapp(1) [12]: 0.5 µM
solubility in the incubation buffer [13]: limited
total intrinsic clearance of M1 formation by HIM relative to pooled HLM ([14]; HIM versus pooled HLM): at most 10%
Vmax(1) ([14]; M1 formation, HIM 1, 0.2 mg/ml protein): 0.12 nmol/min/mg protein
KMapp(1) ([14]; M1 formation, HIM 1, 0.2 mg/ml protein, biphasic): 0.8 µM
Vmax(1) ([14]; M1 formation, HIM 2, 0.1 mg/ml protein): 0.42 nmol/min/mg protein
KMapp(1) ([14]; M1 formation, HIM 2, 0.1 mg/ml protein, biphasic): 0.7 µM
Vmax(1) [14, 16]: 0.24 nmol/min/mg protein
KMapp(1) [14, 16]: 1.3 µM
Vmax(1) [14, 17]: 0.89 nmol/min/mg protein
KMapp(1) [14, 17]: 1.3 µM
KMapp(1) ([14]; M1 formation, HIM 12, 0.2 mg/ml protein): 2.3 µM
KMapp(1) ([14]; M1 formation, HIM 23A, 0.2 mg/ml protein, biphasic): 2.4 µM
Vmax(1) [14, 18]: 0.19 nmol/min/mg protein
KMapp(1) [14, 18]: 0.6 µM
Vmax(1) [14, 19]: 0.02 nmol/min/mg protein
KMapp(1) [14, 19]: 1.4 µM
Vmax(1) ([14]; M1 formation, HIM 32, 0.1 mg/ml protein): 0.44 nmol/min/mg protein
KMapp(1) ([14]; M1 formation, HIM 32, 0.1 mg/ml protein, 37°C): 0.6 µM
KMapp(1), average ([14]; M1 formation, nine individual HIM): 1.3 µM
Vmax(1) ([14]; M1 formation, pooled HIM, 0.2 mg/ml protein): 0.19 nmol/min/mg protein
KMapp(1) ([14]; M1 formation, pooled HIM, 0.2 mg/ml protein, biphasic): 0.7 µM
microsomal CLint ([15]; human intestinal microsomes (individual HIM 32), pH 7.4, CL′int(1), M1 formation, HIM 32, Vmax(1)/KMapp(1)): 730 µL/min/mg
microsomal CLint ([15]; human intestinal microsomes (pooled and nine individual HIM), pH 7.4, total intrinsic clearance [CL′int(1) + CL′int(2)] of M1 formation, range, HIM): 10 to 730 µL/min/mg

CON=C(N)c1ccc(-c2ccc(-c3ccc(C(N)=NO)cc3)o2)cc1 [M1]
Phase I metabolite detection (HPLC/UV) [1]: identified
fraction of M1 further metabolized ([1]; within the first 15 min of incubation, 10 μM DB289, pooled HIM): Less than 10%

N=C(N)c1ccc(-c2ccc(-c3ccc(C(=N)N)cc3)o2)cc1 [DB75, 2,5-bis(4-amidinophenyl) furan]
Phase I metabolite detection (HPLC/UV) [1]: not detected
